Reference: ChEMBL document CHEMBL1938298, “Synthesis and characterization of [¹²⁵I]2-iodo N-[(S)-{(S)-1-methylpiperidin-2-yl}(phenyl)methyl]3-trifluoromethyl-benzamide as novel imaging probe for glycine transporter 1” (Bioorg Med Chem, 2011)
The source made the active and inactive calls. No cut-off for these calls is given here.

Columns and labels:
[1] = system: Lung; test: Drug uptake in ddY mouse lung at 11.1 kBq, iv after 30 min by gamma counting; assay type: ADME, organism-based; settings: in vivo, 0.5 h
In short: (§1)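 Male ddY mice (6 weeks, 30–35 g) were given about 11.1 kBq of [125I]tracer in 0.1 mL i.v. via the tail vein. At each time point the animals were killed and organs dissected, weighed and gamma-counted. Uptake is expressed as % injected dose per gram of tissue, mean ± SD, n = 5–6.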

[2] = system: Spleen; test: Drug uptake in ddY mouse spleen at 11.1 kBq, iv after 15 min by gamma counting; assay type: ADME, organism-based; settings: in vivo; in short: as §1
[3] = system: Intestine; test: Drug uptake in ddY mouse intestine at 11.1 kBq, iv after 30 min by gamma counting; assay type: ADME, organism-based; settings: in vivo, 0.5 h
In short: (§2)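 Male ddY mice (6 weeks, 30–35 g) received about 11.1 kBq [125I]tracer in 0.1 mL i.v. via tail vein. Killed at set times, organs dissected and weighed, radioactivity gamma counted. Reported as % injected dose/g tissue, mean ± SD, n = 5–6.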

[4] = system: Nucleic Acid; test: Ratio of drug level in brain to blood in ddY mouse at 11.1 kBq, iv after 60 min by gamma counting; assay type: ADME, organism-based; settings: 1 h
[5] = system: Blood; test: Drug uptake in ddY mouse blood at 11.1 kBq, iv after 15 min by gamma counting; assay type: ADME, organism-based; settings: in vivo; in short: as §2
[6] = system: Mus musculus; test: In vivo binding affinity to GlyT1 in ddY mouse brain thalamus at 33.3 kBq, iv after 60 mins in presence of SSR504734 2 mg/kg, iv administered 15 mins prior to compound administration relative to control; assay type: functional, organism-based; set-up: dose 2 mg/kg; settings: tested as the 125I-labelled form
[7] = molecular target: T1, Sodium- and chloride-dependent glycine transporter 1 (Rattus norvegicus) (UniProt P28572); test: Binding affinity to GlyT1 in rat brain striatum at 0.03 to 0.04 nM preincubated for 20 mins in binding buffer before compound addition measured after 30 mins by autoradiography in presence of 0.01 mM GlyT1 inhibitor ALX5407 relative to control; assay type: tissue-based; settings: tested as the 125I-labelled form
T1 sequence (whole entry): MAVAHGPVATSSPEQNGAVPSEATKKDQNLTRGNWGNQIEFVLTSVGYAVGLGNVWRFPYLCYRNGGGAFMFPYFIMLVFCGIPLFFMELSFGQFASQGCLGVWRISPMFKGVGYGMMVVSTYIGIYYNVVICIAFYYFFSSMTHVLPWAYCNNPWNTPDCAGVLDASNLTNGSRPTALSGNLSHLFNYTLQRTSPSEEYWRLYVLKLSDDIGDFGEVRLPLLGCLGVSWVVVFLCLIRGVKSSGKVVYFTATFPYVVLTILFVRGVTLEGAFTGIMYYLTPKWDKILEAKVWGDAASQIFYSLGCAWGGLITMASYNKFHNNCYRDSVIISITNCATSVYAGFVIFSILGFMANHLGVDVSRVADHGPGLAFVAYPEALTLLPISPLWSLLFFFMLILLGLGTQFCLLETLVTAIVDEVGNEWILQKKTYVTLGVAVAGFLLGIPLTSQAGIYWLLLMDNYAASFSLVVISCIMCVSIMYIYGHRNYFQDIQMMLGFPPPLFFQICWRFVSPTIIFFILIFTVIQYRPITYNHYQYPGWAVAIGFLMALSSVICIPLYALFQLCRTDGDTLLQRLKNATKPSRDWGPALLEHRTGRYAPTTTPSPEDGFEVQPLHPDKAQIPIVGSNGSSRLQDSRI

[8] = molecular target: T1, Sodium- and chloride-dependent glycine transporter 1 (Rattus norvegicus); test: Binding affinity to GlyT1 in rat brain cerebral cortex at 0.03 to 0.04 nM preincubated for 20 mins in binding buffer before compound addition measured after 30 mins by autoradiography in presence of 0.01 mM GlyT1 inhibitor ALX5407 relative to control; assay type: tissue-based; settings: tested as the 125I-labelled form
In short: (§3)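 Rat brain sagittal sections (20 µm) preincubated 20 min at 25 °C in Tris-HCl buffer pH 7.5 (NaCl, KCl, MgCl2, CaCl2), then 30 min at 25 °C with [125I] tracer (100 kBq, 0.03–0.04 nM) plus competitor (10 µM; glycine 1 or 10 mM). Cold washes, imaging plate 3 days, ROI PSL minus background per mm². % control from ≥triplicate slices, three rats.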

[9] = molecular target: T1, Sodium- and chloride-dependent glycine transporter 1 (Rattus norvegicus); test: Binding affinity to GlyT1 in rat brain cerebellum at 0.03 to 0.04 nM preincubated for 20 mins in binding buffer before compound addition measured after 30 mins by autoradiography in presence of 0.01 mM NMDA receptor glycine site antagonist L-701,324 relative to control; assay type: tissue-based; settings: tested as the 125I-labelled form; in short: as §3
[10] = molecular target: T2, Sodium- and chloride-dependent glycine transporter 1 (Homo sapiens) (UniProt P48067); test: Ratio of compound IC50 to ALX5407 IC50 for human GlyT1
T2 sequence (whole entry): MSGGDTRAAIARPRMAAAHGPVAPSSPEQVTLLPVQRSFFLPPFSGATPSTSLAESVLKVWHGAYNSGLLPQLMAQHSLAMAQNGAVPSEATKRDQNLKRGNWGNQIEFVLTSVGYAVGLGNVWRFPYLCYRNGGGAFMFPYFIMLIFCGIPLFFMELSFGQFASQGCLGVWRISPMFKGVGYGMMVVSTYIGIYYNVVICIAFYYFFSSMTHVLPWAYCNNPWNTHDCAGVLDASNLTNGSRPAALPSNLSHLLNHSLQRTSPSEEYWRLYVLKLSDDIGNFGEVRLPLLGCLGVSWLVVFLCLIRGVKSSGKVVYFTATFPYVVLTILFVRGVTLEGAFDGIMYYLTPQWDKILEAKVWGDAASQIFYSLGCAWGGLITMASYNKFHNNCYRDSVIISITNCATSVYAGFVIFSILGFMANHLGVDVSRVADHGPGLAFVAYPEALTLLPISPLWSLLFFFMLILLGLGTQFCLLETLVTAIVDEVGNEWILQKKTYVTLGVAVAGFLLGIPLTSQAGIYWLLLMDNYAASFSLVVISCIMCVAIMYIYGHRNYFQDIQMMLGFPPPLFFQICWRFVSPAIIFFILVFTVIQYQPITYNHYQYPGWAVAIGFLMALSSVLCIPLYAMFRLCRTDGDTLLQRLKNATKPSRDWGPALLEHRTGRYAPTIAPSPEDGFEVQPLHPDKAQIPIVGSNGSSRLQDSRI

[11] = molecular target: T1, Sodium- and chloride-dependent glycine transporter 1 (Rattus norvegicus); test: Binding affinity to GlyT1 in rat brain cerebral cortex at 0.03 to 0.04 nM preincubated for 20 mins in binding buffer before compound addition measured after 30 mins by autoradiography in presence of 1 mM GlyT1 substrate glycine relative to control; assay type: tissue-based; settings: tested as the 125I-labelled form; in short: as §3
[12] = system: Mus musculus; test: In vivo binding affinity to GlyT1 in ddY mouse brain midbrain at 33.3 kBq, iv after 60 mins in presence of SSR504734 2 mg/kg, iv administered 15 mins prior to compound administration relative to control; assay type: functional, organism-based; set-up: dose 2 mg/kg; settings: tested as the 125I-labelled form
[13] = molecular target: T1, Sodium- and chloride-dependent glycine transporter 1 (Rattus norvegicus); test: Binding affinity to GlyT1 in rat brain hippocampus at 0.03 to 0.04 nM preincubated for 20 mins in binding buffer before compound addition measured after 30 mins by autoradiography relative to control; assay type: tissue-based; settings: tested as the 125I-labelled form
In short: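 Rat brain sagittal sections (20 µm), 20 min preincubation at 25 °C in Tris-HCl pH 7.5 binding buffer, then [125I] tracer (100 kBq, 0.03–0.04 nM) for 30 min at 25 °C. Nonspecific binding taken with 10 µM unlabeled ligand. Imaging-plate read-out as (PSL−BG)/mm². Mean ± SD, n = 4–5 from at least three rats; Mann–Whitney U-test.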

Compound: CN1CCCC[C@H]1[C@@H](NC(=O)c1cccc(C(F)(F)F)c1[125I])c1ccccc1
- Drug uptake [1]: 17.07 % ID/g
- Drug uptake [2]: 5.5 % ID/g
- Drug uptake [3]: 5.76 % ID/g
- Ratio [4]: 2.32
- Drug uptake [5]: 0.69 % ID/g

Compound: CN1CCCC[C@H]1[C@@H](NC(=O)c1cccc(C(F)(F)F)c1I)c1ccccc1
- Activity [6]: inactive
- Activity [7]: 46.7%
- Activity [8]: 57.6%
- Activity [9]: 87.1%
- Ratio IC50 [10]: 6
- Activity [11]: 89.6%
- Activity [12]: inactive
- Activity [13]: inactive
